The source made the active and inactive calls. The calls are words filed in the database; no cut-off is given here.
Tests used:
Neuronal progenitor cell [1] = test: Induction of neuronal differentiation in C57BL/6J mouse neuronal progenitor cells assessed as expression of Map2 at 1 uM treated for every second day for 4 days measured after 48 hrs by DAPI-staining based immunofluorescence method; type: functional
Method in brief: (§1)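 Neural stem cells taken from embryonic day 14 cerebrum of C57BL/6J mice, dispersed with trypsin/DNase I at 37 °C, seeded and grown 1 day at 37 °C, 5% CO2. Medium replaced with 10% FCS DMEM (low glucose) containing 1 µM analogue; ethanol at 0.1% as control. After 48 h, cells permeabilized with 0.2% Triton X-100. Staining used anti-Map2 (CF594, red) and anti-Gfap (CF488A, green), each overnight at 4 °C, with DAPI nuclei, then fluorescence microscopy.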

Neuronal progenitor cell [2] = test: Induction of neuronal differentiation in C57BL/6J mouse neuronal progenitor cells assessed as expression of Gfap at 1 uM treated for every second day for 4 days measured after 48 hrs by DAPI-staining based immunofluorescence method; type: functional; method in brief: as §1
[3] = Induction of neuronal differentiation in C57BL/6J mouse neuronal progenitor cells assessed as fold increase in Map2/beta-actin mRNA level at 1 uM treated for every second day for 4 days by RT-PCR analysis relative to control; type: functional, Neuronal progenitor cell
Method in brief: (§2)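 C57BL/6J E14 mouse cerebral neural stem cells were cultured 24 h after seeding. They were then treated with 1 µM analogue or ethanol control for 4 days, dosed every second day. mRNA was extracted, and Map2, Gfap and β-actin were quantified by real-time PCR. Map2/β-actin or Gfap/β-actin ratios were normalized to the EtOH control (set at 1.0). Values are means of three independent experiments; significance by Dunnett's t-test.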

Neuronal progenitor cell [4] = test: Induction of neuronal differentiation in C57BL/6J mouse neuronal progenitor cells assessed as increase in Gfap/beta-actin mRNA level at 1 uM treated for every second day for 4 days by RT-PCR analysis relative to control; type: functional, cell-based; method in brief: as §2
Neuronal progenitor cell [5] = test: Induction of neuronal differentiation in C57BL/6J mouse neuronal progenitor cells assessed as increase in relative ratio of Map2/Gfap mRNA level at 1 uM treated for every second day for 4 days by RT-PCR analysis relative to control; type: functional, cell-based
Method in brief: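 E14 C57BL/6J mouse cerebral neural progenitor cells were treated with 1 µM analogue or ethanol every second day for 4 days. Map2 and Gfap mRNA (each relative to β-actin) were measured by real-time PCR. The Map2/Gfap ratio was calculated and normalized to the EtOH control (set at 1.0).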

Neuronal progenitor cell [6] = test: Induction of neuronal differentiation in C57BL/6J mouse neuronal progenitor cells assessed as increase in Map2/beta actin mRNA level at 1 uM treated for every second day for 4 days by RT-PCR analysis relative to control; type: functional, cell-based; method in brief: as §2

Row | Structure (SMILES) | Activity (Neuronal progenitor cell [1]) | Activity (Neuronal progenitor cell [2]) | fold change (FC) [3] | Activity (Neuronal progenitor cell [4]) | Activity (Neuronal progenitor cell [5]) | Activity (Neuronal progenitor cell [6])
1 | CC(C)=CCC/C(C)=C/CC/C(C)=C/CC/C(C)=C/CC1=C(C)C(=O)c2ccccc2C1=O [MENATETRENONE] | Active | Active | >2 | Active | – | –
2 | CC1=C(C/C=C(\C)CC/C=C(\C)CNc2ccc(F)cc2)C(=O)c2ccccc2C1=O | Active | inactive | > 2 | – | Active | –
3 | CC1=C(C/C=C(\C)CC/C=C(\C)CNc2ccccc2)C(=O)c2ccccc2C1=O | – | – | – | – | – | Active
4 | CC1=C(C/C=C(\C)CC/C=C(\C)CC/C=C(\C)COc2cccc(C)c2)C(=O)c2ccccc2C1=O | Active | inactive | – | – | Active | Active
5 | CC1=C(C/C=C(\C)CC/C=C(\C)CC/C=C(\C)COc2ccccc2)C(=O)c2ccccc2C1=O | – | – | – | – | – | Active
